Active and inactive are the calls of the source. No cut-off for these calls is given here.
Assays:
Rattus norvegicus [1] = species: Rattus norvegicus; test: Displacement of [35S]tert-butylbicyclo[ 2.2.2]phosphorothionate from GABAA receptor in Wistar rat brain membrane at 100 nM relative to control; type: cell membranes
In short: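 Membranes from male Wistar rat brain incubated 1 h at 37 °C with 2 nM [35S]TBPS and test compound at 100 nM. Binding expressed as % of buffer-only control samples. Mean ± SD of triplicates or quadruplicates. Kruskal-Wallis global test, then Mann-Whitney-Wilcoxon against control.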

Rattus norvegicus [2] = species: Rattus norvegicus; test: Inhibition of [35S]tert-butylbicyclo[ 2.2.2]phosphorothionate binding to GABAA receptor in Wistar rat brain membrane relative to control; type: cell membranes
In short: (§1)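 Male Wistar rat brain membranes incubated 1 h at 37 °C with 2 nM [35S]TBPS and compound at 1 nM to 10 μM, in duplicates. IC50 estimated as the steroid concentration giving half-maximal inhibition of binding. Imax is the maximal suppression of binding.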

Phaseolus vulgaris [3] = test: Brassinolide type activity in Phaseolus Vulgaris L., cv. Pinto assessed as difference of prolongation of second internode at 1 pmol/L by second-internode bioassay relative to control; type: functional
In short: (§2)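 Bean second-internode bioassay. Compound applied in lanolin; second-internode length measured 5 days after application. Activity taken as the difference in internode prolongation (mm) between treated and control plants. Reported concentrations were 10^-10, 10^-7 and 10^-12 mol/L. Mean ± SD.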

BJ = test: Cytotoxicity against human BJ cells after 72 hrs by calcein-AM assay; type: cell-based
In short: (§3)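 Human normal fibroblast BJ, T-lymphoblastic leukemia CEM and breast carcinoma MCF-7 cells exposed for 72 h to six serial 4-fold dilutions of compound. Surviving cell proportion read by calcein-AM assay and IC50 calculated. Mean ± SD of three independent experiments, each in triplicate. 28-Homocastasterone served as positive control.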

Phaseolus vulgaris [4] = test: Brassinolide type activity in Phaseolus Vulgaris L., cv. Pinto assessed as difference of prolongation of second internode at 0.1 umol/L by second-internode bioassay relative to control; type: functional; in short: as §2
[5] = Inhibition of [35S]tert-butylbicyclo[ 2.2.2]phosphorothionate binding to GABAA receptor in Wistar rat brain membrane; type: cell membranes; in short: as §1
CCRF-CEM = test: Cytotoxicity against human CEM cells after 72 hrs by calcein-AM assay; type: functional, cell-based; in short: as §3
MCF7 = test: Cytotoxicity against human MCF7 cells after 72 hrs by calcein-AM assay; type: functional, cell-based; details: MCF7, 72 h; in short: as §3

| SMILES | Activity (Rattus norvegicus [1]) [%] | Imax (Rattus norvegicus [2]) [%] | Activity (Phaseolus vulgaris [3]) [mm] | Activity (BJ) | Activity (Phaseolus vulgaris [4]) | IC50 [5] [µM] | IC50 (CCRF-CEM) [µM] | IC50 (MCF7) [µM] |
| --- | --- | --- | --- | --- | --- | --- | --- | --- |
| C[C@H]([C@@H](O)[C@H](O)CC(F)(C(F)(F)F)C(F)(F)F)[C@H]1CC[C@H]2[C@@H]3COC(=O)[C@H]4C[C@H](O)[C@H](O)C[C@]4(C)[C@H]3CC[C@]12C | 56.6 | 59.4 | 10.7 | Non-toxic | 15.9 mm | 0.1 | > 50 | > 50 |
| CC[C@@H](C(C)C)[C@@H](O)[C@H](O)[C@@H](C)[C@H]1CC[C@H]2[C@@H]3CC(=O)[C@H]4C[C@H](O)[C@H](O)C[C@]4(C)[C@H]3CC[C@]12C | – | – | – | Non-toxic | – | – | 13 | > 50 |
| CC(C(O)C(O)CC(F)(F)C(F)(F)C(F)(F)F)C1CCC2C3CC(=O)C4CC(O)C(O)CC4(C)C3CCC12C (centres undefined) | – | – | – | Non-toxic | – | – | 35.3 | 48.2 |
| C[C@H]([C@@H](O)[C@H](O)CC(F)(F)C(F)(F)C(F)(F)C(F)(F)C(F)(F)C(F)(F)F)[C@H]1CC[C@H]2[C@@H]3COC(=O)[C@H]4C[C@H](O)[C@H](O)C[C@]4(C)[C@H]3CC[C@]12C | 47.2 | 57.9 | – | Non-toxic | – | 0.9 | > 50 | > 50 |
| C[C@H]([C@@H](O)[C@H](O)CC(F)(F)C(F)(F)C(F)(F)F)[C@H]1CC[C@H]2[C@@H]3COC(=O)[C@H]4C[C@H](O)[C@H](O)C[C@]4(C)[C@H]3CC[C@]12C | 95.1 | – | – | Non-toxic | Active | – | > 50 | > 50 |
| CC(C(O)C(O)CC(F)(F)C(F)(F)C(F)(F)C(F)(F)C(F)(F)C(F)(F)F)C1CCC2C3CC(=O)C4CC(O)C(O)CC4(C)C3CCC12C (centres undefined) | – | – | – | Non-toxic | – | – | > 50 | > 50 |
| C[C@H]([C@@H](O)[C@H](O)CC(F)(C(F)(F)F)C(F)(F)F)[C@H]1CC[C@H]2[C@@H]3CC(=O)C4C[C@H](O)[C@H](O)C[C@]4(C)[C@H]3CC[C@]12C (some centres undefined) | – | – | – | Non-toxic | – | – | > 50 | > 50 |
| CC(=O)[C@H]1CC[C@H]2[C@@H]3CC[C@H]4C[C@H](O)CC[C@]4(C)[C@H]3CC[C@]12C [BREXANOLONE] | 56.2 | 79 | – | – | – | 0.08 | – | – |
